Results from ChEMBL document CHEMBL5661979, “Pharmacological inhibition of BMK1 suppresses tumor growth through promyelocytic leukemia protein” (Cancer Cell, 2010).

How the values were obtained:
[1] = molecular target: Serine/threonine-protein kinase Nek7 (Homo sapiens, UniProt Q8TDX7); assay: Inhibition of NEK7 in human HeLa cells lysate pre incubated for 15 mins followed by ATP acyl phosphate probe addition and measured after 10 mins by LC-MS/MS analysis; format: subcellular
[2] = molecular target: Serine/threonine-protein kinase PLK1 (Homo sapiens, UniProt P53350); assay: Inhibition of PLK1 K1 site in human HeLa cells lysate pre incubated for 15 mins followed by ATP acyl phosphate probe addition and measured after 10 mins by LC-MS/MS analysis; format: subcellular
Chain of Serine/threonine-protein kinase PLK1 (P53350 whole entry): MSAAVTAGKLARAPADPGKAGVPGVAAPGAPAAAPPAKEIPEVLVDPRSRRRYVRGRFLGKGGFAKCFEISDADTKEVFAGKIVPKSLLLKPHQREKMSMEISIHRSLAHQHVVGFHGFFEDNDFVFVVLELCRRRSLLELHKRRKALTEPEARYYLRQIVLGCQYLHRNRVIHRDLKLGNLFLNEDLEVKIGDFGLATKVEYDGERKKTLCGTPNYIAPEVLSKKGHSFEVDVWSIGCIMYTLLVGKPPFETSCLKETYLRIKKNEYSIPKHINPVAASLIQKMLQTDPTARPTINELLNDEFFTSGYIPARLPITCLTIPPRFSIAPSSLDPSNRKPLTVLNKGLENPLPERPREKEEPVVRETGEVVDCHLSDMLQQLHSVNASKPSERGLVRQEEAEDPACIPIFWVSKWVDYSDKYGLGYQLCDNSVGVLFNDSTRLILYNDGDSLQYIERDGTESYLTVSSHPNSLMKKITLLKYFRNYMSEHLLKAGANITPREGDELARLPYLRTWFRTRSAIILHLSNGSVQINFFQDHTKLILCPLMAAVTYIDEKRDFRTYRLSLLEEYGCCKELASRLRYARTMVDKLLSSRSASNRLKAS

[3] = molecular target: Phosphatidylinositol 4-kinase beta (Homo sapiens, UniProt Q9UBF8); assay: Inhibition of PIK4CB in human HeLa cells lysate pre incubated for 15 mins followed by ADP acyl phosphate probe addition and measured after 10 mins by LC-MS/MS analysis; format: subcellular
Chain of Phosphatidylinositol 4-kinase beta (Q9UBF8 whole entry): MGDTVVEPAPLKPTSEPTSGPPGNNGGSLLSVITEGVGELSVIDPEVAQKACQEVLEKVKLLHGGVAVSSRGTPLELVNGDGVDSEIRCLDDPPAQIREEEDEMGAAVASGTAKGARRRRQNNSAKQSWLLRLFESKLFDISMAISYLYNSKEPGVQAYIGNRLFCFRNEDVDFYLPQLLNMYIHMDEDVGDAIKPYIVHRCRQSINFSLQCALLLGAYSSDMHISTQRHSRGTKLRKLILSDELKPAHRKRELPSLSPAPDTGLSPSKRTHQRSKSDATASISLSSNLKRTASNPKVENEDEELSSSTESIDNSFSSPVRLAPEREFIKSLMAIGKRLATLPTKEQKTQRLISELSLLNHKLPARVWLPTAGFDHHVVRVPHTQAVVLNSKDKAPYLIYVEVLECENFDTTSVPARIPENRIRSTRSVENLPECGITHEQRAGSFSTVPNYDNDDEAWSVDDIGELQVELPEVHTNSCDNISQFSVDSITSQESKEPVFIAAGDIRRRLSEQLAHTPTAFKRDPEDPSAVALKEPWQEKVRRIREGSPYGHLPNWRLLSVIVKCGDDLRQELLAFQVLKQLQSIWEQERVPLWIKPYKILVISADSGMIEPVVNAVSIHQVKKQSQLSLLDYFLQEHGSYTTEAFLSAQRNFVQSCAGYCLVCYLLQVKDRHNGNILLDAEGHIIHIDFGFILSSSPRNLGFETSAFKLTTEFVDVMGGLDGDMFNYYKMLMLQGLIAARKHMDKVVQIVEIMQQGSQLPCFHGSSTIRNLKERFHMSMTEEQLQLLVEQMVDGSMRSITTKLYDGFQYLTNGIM

[4] = molecular target: Serine/threonine-protein kinase 3/4 (Homo sapiens, UniProt Q13043+Q13188); assay: Inhibition of MST1/2 in human HeLa cells lysate pre incubated for 15 mins followed by ADP acyl phosphate probe addition and measured after 10 mins by LC-MS/MS analysis; format: subcellular
[5] = Inhibition of CK1g1/g2/g3 in human HeLa cells lysate at 50 uM pre incubated for 15 mins followed by ADP acyl phosphate probe addition and measured after 10 mins by LC-MS/MS analysis relative to control; details: 25 min, condition cancer
[6] = molecular target: T1, STE20-related kinase adapter protein beta (Homo sapiens) (UniProt Q9C0K7); assay: Inhibition of ALS2CR2 in human HeLa cells lysate at 10 uM pre incubated for 15 mins followed by ADP acyl phosphate probe addition and measured after 10 mins by LC-MS/MS analysis relative to control; format: subcellular; details: time 25.0 min
T1 sequence (whole entry): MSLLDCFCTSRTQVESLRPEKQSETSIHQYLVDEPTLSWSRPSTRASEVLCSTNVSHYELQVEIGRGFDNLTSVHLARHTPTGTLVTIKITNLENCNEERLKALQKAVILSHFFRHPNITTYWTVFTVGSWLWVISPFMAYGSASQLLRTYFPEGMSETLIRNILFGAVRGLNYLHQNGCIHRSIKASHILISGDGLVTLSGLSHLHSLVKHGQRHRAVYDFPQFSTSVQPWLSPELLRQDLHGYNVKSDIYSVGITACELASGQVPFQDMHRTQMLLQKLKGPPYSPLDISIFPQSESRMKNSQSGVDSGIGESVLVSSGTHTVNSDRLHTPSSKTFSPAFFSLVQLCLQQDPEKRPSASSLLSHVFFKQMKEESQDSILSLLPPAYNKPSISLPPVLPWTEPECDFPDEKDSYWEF
Method in brief: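 HeLa cell lysates (5 mg/mL total protein) were preincubated with inhibitor at 0, 0.8, 2, 10 or 50 μM for 15 min. ATP or ADP acylphosphate probe was then added (5 μM final) for 10 min, and reactions were stopped with urea. Up to four fragment ions per kinase probe-peptide were quantified by targeted MS. % inhibition was taken relative to untreated lysate. Run in duplicate.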

Wee1-like protein kinase = Wee1-like protein kinase (Homo sapiens, UniProt P30291); assay: Inhibition of Wee1 in human HeLa cells lysate at 50 uM pre incubated for 15 mins followed by ATP acyl phosphate probe addition and measured after 10 mins by LC-MS/MS analysis relative to control; format: subcellular; details: time 25.0 min
Chain of Wee1-like protein kinase (P30291 whole entry, looked up): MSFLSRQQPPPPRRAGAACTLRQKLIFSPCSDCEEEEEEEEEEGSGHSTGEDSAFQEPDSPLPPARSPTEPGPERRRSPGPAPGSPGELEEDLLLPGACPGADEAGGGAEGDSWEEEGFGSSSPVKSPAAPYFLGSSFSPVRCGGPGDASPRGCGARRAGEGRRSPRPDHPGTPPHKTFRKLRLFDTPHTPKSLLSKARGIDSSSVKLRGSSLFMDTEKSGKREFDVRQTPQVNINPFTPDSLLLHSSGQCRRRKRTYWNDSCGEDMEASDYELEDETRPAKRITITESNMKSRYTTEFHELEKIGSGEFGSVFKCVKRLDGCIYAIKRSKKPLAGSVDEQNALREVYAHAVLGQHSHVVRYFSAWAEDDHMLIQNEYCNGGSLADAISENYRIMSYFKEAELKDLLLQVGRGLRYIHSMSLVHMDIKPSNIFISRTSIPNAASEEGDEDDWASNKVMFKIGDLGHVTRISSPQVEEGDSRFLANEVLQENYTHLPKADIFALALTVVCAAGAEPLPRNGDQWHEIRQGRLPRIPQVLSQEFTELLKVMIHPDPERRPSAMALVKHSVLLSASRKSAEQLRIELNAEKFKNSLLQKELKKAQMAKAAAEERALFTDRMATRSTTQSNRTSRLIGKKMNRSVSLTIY

[7] = Inhibition of KHS1/2 in human HeLa cells lysate at 50 uM pre incubated for 15 mins followed by ATP acyl phosphate probe addition and measured after 10 mins by LC-MS/MS analysis relative to control; details: 25 min, condition cancer
[8] = molecular target: Protein kinase C theta type (Homo sapiens, UniProt Q04759); assay: Inhibition of PKCtheta in human HeLa cells lysate at 50 uM pre incubated for 15 mins followed by ATP acyl phosphate probe addition and measured after 10 mins by LC-MS/MS analysis relative to control; format: subcellular; details: time 25.0 min
Chain of Protein kinase C theta type (Q04759 whole entry, looked up): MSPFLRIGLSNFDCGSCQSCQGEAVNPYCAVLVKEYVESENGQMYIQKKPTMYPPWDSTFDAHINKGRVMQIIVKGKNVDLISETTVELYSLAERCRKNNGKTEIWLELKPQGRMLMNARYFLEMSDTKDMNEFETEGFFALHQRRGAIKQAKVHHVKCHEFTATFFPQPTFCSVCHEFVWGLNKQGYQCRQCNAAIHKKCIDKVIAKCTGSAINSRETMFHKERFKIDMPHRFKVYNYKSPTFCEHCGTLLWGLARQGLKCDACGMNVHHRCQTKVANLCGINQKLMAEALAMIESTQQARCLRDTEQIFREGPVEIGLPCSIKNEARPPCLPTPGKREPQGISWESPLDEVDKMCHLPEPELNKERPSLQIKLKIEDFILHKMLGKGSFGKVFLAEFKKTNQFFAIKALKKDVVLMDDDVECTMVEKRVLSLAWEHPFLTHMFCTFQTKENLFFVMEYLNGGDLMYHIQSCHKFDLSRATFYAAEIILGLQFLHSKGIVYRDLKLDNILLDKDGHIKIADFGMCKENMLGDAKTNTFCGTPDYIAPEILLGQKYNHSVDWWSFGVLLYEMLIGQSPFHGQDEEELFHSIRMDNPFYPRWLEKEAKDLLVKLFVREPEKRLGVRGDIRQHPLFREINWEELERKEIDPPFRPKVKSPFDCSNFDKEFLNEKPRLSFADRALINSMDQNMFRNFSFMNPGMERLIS

[9] = molecular target: Cyclin-dependent kinase 2 (Homo sapiens, UniProt P24941); assay: Inhibition of CDK2 in human HeLa cells lysate at 50 uM pre incubated for 15 mins followed by ATP acyl phosphate probe addition and measured after 10 mins by LC-MS/MS analysis relative to control; format: subcellular; details: time 25.0 min
Method in brief: (§1)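 KiNativ profiling in HeLa lysate (5 mg/mL total protein). Lysate incubated 15 min with inhibitor at 50, 10, 2, 0.8 or 0 μM. ATP or ADP acylphosphate probe then added (5 μM final) and reacted 10 min. Reaction stopped with urea and analysed by targeted MS, using up to four fragment ions per kinase peptide-probe conjugate. % inhibition taken against untreated lysate. Run in duplicate.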

[10] = Inhibition of MAP3K2/3 in human HeLa cells lysate at 50 uM pre incubated for 15 mins followed by ATP acyl phosphate probe addition and measured after 10 mins by LC-MS/MS analysis relative to control; details: 25 min, condition cancer
[11] = molecular target: Glycogen synthase kinase-3 beta (Homo sapiens, UniProt P49841); assay: Inhibition of GSK3B isoform 2 in human HeLa cells lysate at 10 uM pre incubated for 15 mins followed by ATP acyl phosphate probe addition and measured after 10 mins by LC-MS/MS analysis relative to control; format: subcellular; details: time 25.0 min
Chain of Glycogen synthase kinase-3 beta (P49841 whole entry, looked up, canonical isoform): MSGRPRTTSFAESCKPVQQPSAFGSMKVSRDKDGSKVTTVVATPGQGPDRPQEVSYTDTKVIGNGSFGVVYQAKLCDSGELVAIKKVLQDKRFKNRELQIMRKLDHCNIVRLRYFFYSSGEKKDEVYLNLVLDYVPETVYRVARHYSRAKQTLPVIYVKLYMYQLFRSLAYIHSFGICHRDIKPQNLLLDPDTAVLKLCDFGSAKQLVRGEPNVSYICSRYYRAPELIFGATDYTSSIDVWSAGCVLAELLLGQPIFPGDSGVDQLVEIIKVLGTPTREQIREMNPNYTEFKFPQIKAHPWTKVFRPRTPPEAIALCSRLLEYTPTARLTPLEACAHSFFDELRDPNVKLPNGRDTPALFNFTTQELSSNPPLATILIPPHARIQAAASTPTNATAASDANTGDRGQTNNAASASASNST

[12] = molecular target: Tyrosine-protein kinase Fer (Homo sapiens, UniProt P16591); assay: Inhibition of FER in human HeLa cells lysate at 10 uM pre incubated for 15 mins followed by ATP acyl phosphate probe addition and measured after 10 mins by LC-MS/MS analysis relative to control; format: subcellular; details: time 25.0 min
Chain of Tyrosine-protein kinase Fer (P16591 whole entry, looked up): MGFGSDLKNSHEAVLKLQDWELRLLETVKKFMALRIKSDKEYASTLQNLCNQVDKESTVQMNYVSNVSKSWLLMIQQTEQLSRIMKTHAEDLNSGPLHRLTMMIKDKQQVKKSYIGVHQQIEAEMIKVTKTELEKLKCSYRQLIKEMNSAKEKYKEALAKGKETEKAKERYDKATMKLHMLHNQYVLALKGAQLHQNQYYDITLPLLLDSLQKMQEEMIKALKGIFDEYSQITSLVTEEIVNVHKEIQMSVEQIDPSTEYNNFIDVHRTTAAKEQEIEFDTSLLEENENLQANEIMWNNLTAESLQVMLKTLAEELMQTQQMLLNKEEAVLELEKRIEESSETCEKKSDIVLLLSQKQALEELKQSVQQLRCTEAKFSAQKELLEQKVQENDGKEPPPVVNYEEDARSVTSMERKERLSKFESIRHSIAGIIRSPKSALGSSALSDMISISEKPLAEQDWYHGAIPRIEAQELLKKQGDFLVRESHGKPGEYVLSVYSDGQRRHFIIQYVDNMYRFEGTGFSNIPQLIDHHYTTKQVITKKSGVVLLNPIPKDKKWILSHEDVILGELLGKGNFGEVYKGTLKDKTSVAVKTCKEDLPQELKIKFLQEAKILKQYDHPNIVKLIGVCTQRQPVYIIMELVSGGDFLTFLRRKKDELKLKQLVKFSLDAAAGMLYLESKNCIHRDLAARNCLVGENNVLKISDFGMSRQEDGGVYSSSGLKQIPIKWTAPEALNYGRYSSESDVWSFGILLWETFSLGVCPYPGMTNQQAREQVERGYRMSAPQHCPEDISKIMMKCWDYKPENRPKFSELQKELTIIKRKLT

[13] = molecular target: T2, Serine/threonine-protein kinase 4 (Homo sapiens) (UniProt Q13043); assay: Inhibition of MST1 in human HeLa cells lysate at 10 uM pre incubated for 15 mins followed by ATP acyl phosphate probe addition and measured after 10 mins by LC-MS/MS analysis relative to control; format: subcellular; details: time 25.0 min
T2 sequence (whole entry): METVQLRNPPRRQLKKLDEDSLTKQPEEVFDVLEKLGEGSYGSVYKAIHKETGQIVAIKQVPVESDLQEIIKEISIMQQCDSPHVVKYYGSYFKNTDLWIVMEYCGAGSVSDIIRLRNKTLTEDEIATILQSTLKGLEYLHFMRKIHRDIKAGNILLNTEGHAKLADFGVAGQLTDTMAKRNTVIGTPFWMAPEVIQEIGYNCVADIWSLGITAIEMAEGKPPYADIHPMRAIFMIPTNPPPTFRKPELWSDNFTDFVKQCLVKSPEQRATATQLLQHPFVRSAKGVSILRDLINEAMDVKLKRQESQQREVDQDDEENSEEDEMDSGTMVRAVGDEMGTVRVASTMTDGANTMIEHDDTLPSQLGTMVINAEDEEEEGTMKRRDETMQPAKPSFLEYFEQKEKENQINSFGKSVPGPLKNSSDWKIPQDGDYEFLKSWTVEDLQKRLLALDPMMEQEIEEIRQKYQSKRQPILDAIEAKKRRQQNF

[14] = molecular target: Cyclin-dependent kinase 10 (Homo sapiens, UniProt Q15131); assay: Inhibition of CDK10 in human HeLa cells lysate at 2 uM pre incubated for 15 mins followed by ATP acyl phosphate probe addition and measured after 10 mins by LC-MS/MS analysis relative to control; format: subcellular; details: time 25.0 min; method in brief: as §1
Chain of Cyclin-dependent kinase 10 (Q15131 whole entry): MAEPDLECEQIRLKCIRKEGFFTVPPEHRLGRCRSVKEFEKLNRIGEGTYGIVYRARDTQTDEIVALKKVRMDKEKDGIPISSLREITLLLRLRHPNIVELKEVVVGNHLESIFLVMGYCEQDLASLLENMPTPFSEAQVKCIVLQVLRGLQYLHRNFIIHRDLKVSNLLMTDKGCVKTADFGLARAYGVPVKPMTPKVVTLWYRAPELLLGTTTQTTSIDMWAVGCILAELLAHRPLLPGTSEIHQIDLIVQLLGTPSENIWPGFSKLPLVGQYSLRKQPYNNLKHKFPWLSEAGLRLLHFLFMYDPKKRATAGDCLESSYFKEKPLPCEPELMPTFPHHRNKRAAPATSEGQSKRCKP

[15] = Inhibition of MSK1/2 domain 1 in human HeLa cells lysate at 2 uM pre incubated for 15 mins followed by ATP acyl phosphate probe addition and measured after 10 mins by LC-MS/MS analysis relative to control; details: 25 min, condition cancer

Chain of Serine/threonine-protein kinase Nek7 (Q8TDX7 whole entry): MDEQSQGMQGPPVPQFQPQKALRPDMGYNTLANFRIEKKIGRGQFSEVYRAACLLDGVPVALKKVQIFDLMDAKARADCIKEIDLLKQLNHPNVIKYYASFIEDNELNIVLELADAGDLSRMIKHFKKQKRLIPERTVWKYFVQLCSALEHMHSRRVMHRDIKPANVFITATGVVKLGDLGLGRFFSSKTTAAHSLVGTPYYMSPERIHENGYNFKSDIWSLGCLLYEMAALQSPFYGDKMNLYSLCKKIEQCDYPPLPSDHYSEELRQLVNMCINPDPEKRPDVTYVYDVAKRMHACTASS

In the case of `CCOc1cc(N2CCC(O)CC2)ccc1Nc1ncc2c(n1)N(C)c1ccccc1C(=O)N2C`, the IC50 [1] is reported as greater than 50 µM, the IC50 [2] is reported as greater than 50 µM and the IC50 [3] is reported as greater than 50 µM. For the same compound, the IC50 [4] was greater than 50 µM, the inhibition at 50 µM [5] was -80.5% and the inhibition [6] was -9.5%. It also gave an inhibition (Wee1-like protein kinase) of 4.1%, an inhibition at 50 µM [7] of 2.5% and an inhibition [8] of 1.8%. For the same compound, the inhibition [9] was -1.9%, the inhibition at 50 µM [10] was -8.7% and the inhibition [11] was -7.8%. It also gave an inhibition [12] of 0%, an inhibition [13] of 1.1% and an inhibition [14] of 3.7%. The inhibition at 2 µM [15] was -4.6%.
